Source: ChEMBL document CHEMBL1154716, “Synthesis of some new S-triazine based chalcones and their derivatives as potent antimicrobial agents” (2010)
Values after ≈ are worked out from the molar mass of the structure shown. Active and inactive are the calls of the source. The rule behind the calls is not given here.

What was measured:
[1] = system: Bacillus cereus; assay: Antimicrobial activity against Bacillus cereus at 10 ug/disk after 24 hrs by disk diffusion assay; format: functional
Outline: (§1)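 Disc diffusion on 4 mm filter discs. Bacteria are grown overnight in LB at 28 C, then adjusted in saline to 1.0 × 10^5 cfu/ml. The suspension is mixed into top agar over peptone agar plates. Plates are incubated 24 h at 28 C, and growth-inhibition zone diameter is measured. Streptomycin and ampicillin controls are applied from a 1 mg/ml stock. Tests are done in duplicate.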

[2] = system: Micrococcus flavus; assay: Antimicrobial activity against Micrococcus flavus at 10 ug/disk after 24 hrs by disk diffusion assay; format: functional; conditions: for zone of inhibition at 10 µg/disc: read-out: IZ; outline: as §1
[3] = system: Staphylococcus aureus; assay: Antimicrobial activity against Staphylococcus aureus at 10 ug/disk after 24 hrs by disk diffusion assay; format: functional; outline: as §1
[4] = system: Escherichia coli; assay: Antimicrobial activity against Escherichia coli at 10 ug/disk after 24 hrs by disk diffusion assay; format: functional; outline: as §1
[5] = system: Pseudomonas aeruginosa; assay: Antimicrobial activity against Pseudomonas aeruginosa at 10 ug/disk after 24 hrs by disk diffusion assay; format: functional; outline: as §1
[6] = system: Enterobacter cloacae; assay: Antimicrobial activity against Enterobacter cloacae at 10 ug/disk after 24 hrs by disk diffusion assay; format: functional; outline: as §1
[7] = system: Salmonella typhimurium; assay: Antimicrobial activity against Salmonella Typhimurium at 10 ug/disk after 24 hrs by disk diffusion assay; format: functional, organism-based; conditions: Salmonella enterica subsp. enterica serovar Typhimurium; outline: as §1
[8] = system: Listeria monocytogenes; assay: Antimicrobial activity against Listeria monocytogenes at 10 ug/disk after 24 hrs by disk diffusion assay; format: functional; outline: as §1
[9] = system: Bacillus cereus; assay: Antimicrobial activity against Bacillus cereus at 1 umol/disk after 24 hrs by disk diffusion assay; format: functional; outline: as §1
[10] = system: Micrococcus flavus; assay: Antimicrobial activity against Micrococcus flavus at 1 umol/disk after 24 hrs by disk diffusion assay; format: functional; outline: as §1
[11] = system: Staphylococcus aureus; assay: Antimicrobial activity against Staphylococcus aureus at 1 umol/disk after 24 hrs by disk diffusion assay; format: functional; outline: as §1
[12] = system: Escherichia coli; assay: Antimicrobial activity against Escherichia coli at 1 umol/disk after 24 hrs by disk diffusion assay; format: functional; outline: as §1
[13] = system: Pseudomonas aeruginosa; assay: Antimicrobial activity against Pseudomonas aeruginosa at 1 umol/disk after 24 hrs by disk diffusion assay; format: functional; outline: as §1
[14] = system: Enterobacter cloacae; assay: Antimicrobial activity against Enterobacter cloacae at 1 umol/disk after 24 hrs by disk diffusion assay; format: functional; outline: as §1
[15] = system: Salmonella typhimurium; assay: Antimicrobial activity against Salmonella Typhimurium at 1 umol/disk after 24 hrs by disk diffusion assay; format: functional, organism-based; conditions: Salmonella enterica subsp. enterica serovar Typhimurium; outline: as §1
[16] = system: Listeria monocytogenes; assay: Antimicrobial activity against Listeria monocytogenes at 1 umol/disk after 24 hrs by disk diffusion assay; format: functional; outline: as §1
[17] = system: Bacillus cereus; assay: Antimicrobial activity against Bacillus cereus at 1 umol/spot after 18 hrs by TLC-bioautographic method; format: functional
Outline: (§2)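 TLC bioautography. Samples are spotted on silica gel TLC plates, then sprayed with bacteria (1.0 × 10^5 cfu/ml) in tryptic soy broth. Plates are incubated 18 h at 37 C and sprayed with 3% aqueous p-iodonitrotetrazolium violet. After a further 3 h, growth is stopped with 70% EtOH. White zones on a pink background are scored as inhibition-zone diameter with standard errors.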

[18] = system: Micrococcus flavus; assay: Antimicrobial activity against Micrococcus flavus at 1 umol/spot after 18 hrs by TLC-bioautographic method; format: functional; outline: as §2
[19] = system: Staphylococcus aureus; assay: Antimicrobial activity against Staphylococcus aureus at 1 umol/spot after 18 hrs by TLC-bioautographic method; format: functional; outline: as §2
[20] = system: Escherichia coli; assay: Antimicrobial activity against Escherichia coli at 1 umol/spot after 18 hrs by TLC-bioautographic method; format: functional; outline: as §2
[21] = system: Pseudomonas aeruginosa; assay: Antimicrobial activity against Pseudomonas aeruginosa at 1 umol/spot after 18 hrs by TLC-bioautographic method; format: functional; outline: as §2
[22] = system: Enterobacter cloacae; assay: Antimicrobial activity against Enterobacter cloacae at 1 umol/spot after 18 hrs by TLC-bioautographic method; format: functional; outline: as §2
[23] = system: Salmonella typhimurium; assay: Antimicrobial activity against Salmonella Typhimurium at 1 umol/spot after 18 hrs by TLC-bioautographic method; format: functional, Salmonella enterica subsp. enterica serovar Typhimurium; outline: as §2
[24] = system: Listeria monocytogenes; assay: Antimicrobial activity against Listeria monocytogenes at 1 umol/spot after 18 hrs by TLC-bioautographic method; format: functional; outline: as §2
[25] = system: Bacillus cereus; assay: Antimicrobial activity against Bacillus cereus after 24 hrs by microdilution technique; format: functional
Outline: (§3)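 Broth microdilution in LB medium. Inoculum is 1.0 × 10^4 cfu per well, from a saline-adjusted suspension of 1.0 × 10^5 cfu/ml. Compounds are dissolved in DMSO. Incubated 24 h at 28 C. MIC is the lowest concentration with no visible growth under a binocular microscope. MBC is read by subculture into fresh broth for 72 h, with no growth taken as 99.5% kill. OD is read at 655 nm.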

[26] = system: Micrococcus flavus; assay: Antimicrobial activity against Micrococcus flavus after 24 hrs by microdilution technique; format: functional; outline: as §3
[27] = system: Staphylococcus aureus; assay: Antimicrobial activity against Staphylococcus aureus after 24 hrs by microdilution technique; format: functional; outline: as §3
[28] = system: Escherichia coli; assay: Antimicrobial activity against Escherichia coli after 24 hrs by microdilution technique; format: functional; outline: as §3
[29] = system: Pseudomonas aeruginosa; assay: Antimicrobial activity against Pseudomonas aeruginosa after 24 hrs by microdilution technique; format: functional; outline: as §3
[30] = system: Enterobacter cloacae; assay: Antimicrobial activity against Enterobacter cloacae after 24 hrs by microdilution technique; format: functional; outline: as §3
[31] = system: Salmonella typhimurium; assay: Antimicrobial activity against Salmonella Typhimurium after 24 hrs by microdilution technique; format: functional, Salmonella enterica subsp. enterica serovar Typhimurium; conditions: Salmonella enterica; outline: as §3
[32] = system: Listeria monocytogenes; assay: Antimicrobial activity against Listeria monocytogenes after 24 hrs by microdilution technique; format: functional; outline: as §3

Row | Structure (SMILES) | inhibition zone (IZ) [1] | inhibition zone (IZ) [3] | inhibition zone (IZ) [4] | inhibition zone (IZ) [5] | inhibition zone (IZ) [6] | inhibition zone (IZ) [7] | inhibition zone (IZ) [8] | inhibition zone (IZ) [9] | inhibition zone (IZ) [10] | inhibition zone (IZ) [11] | inhibition zone (IZ) [12] | inhibition zone (IZ) [13] | inhibition zone (IZ) [14] | inhibition zone (IZ) [15] | inhibition zone (IZ) [16] | inhibition zone (IZ) [17] | inhibition zone (IZ) [18] | inhibition zone (IZ) [19] | inhibition zone (IZ) [20] | inhibition zone (IZ) [21] | other results
1 | CC(=O)N1N=C(c2ccc(Nc3nc(Nc4ccccc4)nc(Nc4ccccc4)n3)cc2)CC1c1ccc(Cl)cc1 (stereo not given) | inactive | inactive | inactive | inactive | inactive | inactive | inactive | inactive | inactive | inactive | inactive | inactive | inactive | inactive | inactive | 0.08 millimeter | inactive | 0.08 millimeter | inactive | inactive | inhibition zone (IZ) [2]: inactive; inhibition zone (IZ) [22]: 0.09 millimeter; inhibition zone (IZ) [23]: 0.07 millimeter; inhibition zone (IZ) [24]: 0.09 millimeter; MBC [25]: 696 µM (≈ 400 µg/mL); MIC [25]: 696 µM (≈ 400 µg/mL); MBC [26]: 696 µM (≈ 400 µg/mL); MIC [26]: 696 µM (≈ 400 µg/mL); MBC [27]: 696 µM (≈ 400 µg/mL); MIC [27]: 696 µM (≈ 400 µg/mL); MBC [28]: 696 µM (≈ 400 µg/mL); MIC [28]: 348 µM (≈ 200 µg/mL); MBC [29]: 696 µM (≈ 400 µg/mL); MIC [29]: 696 µM (≈ 400 µg/mL); MBC [30]: 696 µM (≈ 400 µg/mL); MIC [30]: 696 µM (≈ 400 µg/mL); MBC [31]: 696 µM (≈ 400 µg/mL); MIC [31]: 348 µM (≈ 200 µg/mL); MBC [32]: 696 µM (≈ 400 µg/mL); MIC [32]: 696 µM (≈ 400 µg/mL)
2 | COc1ccccc1-c1cc(-c2ccc(Nc3nc(Nc4ccccc4)nc(Nc4ccccc4)n3)cc2)nc(N)n1 | inactive | inactive | inactive | inactive | inactive | inactive | inactive | inactive | 0.03 millimeter | inactive | inactive | inactive | inactive | inactive | inactive | inactive | 0.06 millimeter | 0.03 millimeter | inactive | inactive | zone of inhibition at 10 µg/disc [2]: 6 mm; inhibition zone (IZ) [22]: inactive; inhibition zone (IZ) ([23]; Salmonella enterica subsp. enterica serovar Typhimurium): inactive; inhibition zone (IZ) [24]: 0.09 millimeter; MBC [25]: 181 µM (≈ 100 µg/mL); MIC [25]: 90.5 µM (≈ 50.1 µg/mL); MBC [26]: 181 µM (≈ 100 µg/mL); MIC [26]: 90.5 µM (≈ 50.1 µg/mL); MBC [27]: 181 µM (≈ 100 µg/mL); MIC [27]: 90.5 µM (≈ 50.1 µg/mL); MBC [28]: 362 µM (≈ 200 µg/mL); MIC [28]: 181 µM (≈ 100 µg/mL); MBC [29]: 362 µM (≈ 200 µg/mL); MIC [29]: 181 µM (≈ 100 µg/mL); MBC [30]: 362 µM (≈ 200 µg/mL); MIC [30]: 181 µM (≈ 100 µg/mL); MBC [31]: 362 µM (≈ 200 µg/mL); MIC [31]: 181 µM (≈ 100 µg/mL); MBC [32]: 724 µM (≈ 401 µg/mL); MIC [32]: 724 µM (≈ 401 µg/mL)
3 | N#Cc1c(-c2cccs2)cc(-c2ccc(Nc3nc(Nc4ccccc4)nc(Nc4ccccc4)n3)cc2)nc1N | inactive | inactive | inactive | inactive | inactive | inactive | inactive | inactive | 0.04 millimeter | inactive | inactive | inactive | inactive | inactive | inactive | inactive | 0.08 millimeter | inactive | 0.06 millimeter | inactive | zone of inhibition at 10 µg/disc [2]: 7 mm; inhibition zone (IZ) [22]: 0.08 millimeter; inhibition zone (IZ) [23]: 0.07 millimeter; inhibition zone (IZ) [24]: 0.09 millimeter; MBC [25]: 90 µM (≈ 49.8 µg/mL); MIC [25]: 45 µM (≈ 24.9 µg/mL); MBC [26]: 90 µM (≈ 49.8 µg/mL); MIC [26]: 45 µM (≈ 24.9 µg/mL); MBC [27]: 180 µM (≈ 99.7 µg/mL); MIC [27]: 90 µM (≈ 49.8 µg/mL); MBC [28]: 90 µM (≈ 49.8 µg/mL); MIC [28]: 45 µM (≈ 24.9 µg/mL); MBC [29]: 180 µM (≈ 99.7 µg/mL); MIC [29]: 90 µM (≈ 49.8 µg/mL); MBC [30]: 180 µM (≈ 99.7 µg/mL); MIC [30]: 90 µM (≈ 49.8 µg/mL); MBC [31]: 90 µM (≈ 49.8 µg/mL); MIC [31]: 45 µM (≈ 24.9 µg/mL); MBC [32]: 360 µM (≈ 199 µg/mL); MIC [32]: 180 µM (≈ 99.7 µg/mL)
